Laboratory results reported in ChEMBL document CHEMBL1799926, “Applying the pro-drug approach to afford highly bioavailable antagonists of P2Y(14)” (Bioorg Med Chem Lett, 2011).

Assays:
[1] = Metabolic stability in whole blood after 1 hr
[2] = Binding affinity to chimpanzee P2Y14 receptor in presence of 2% human serum albumin; set-up: species or system Pan troglodytes
[3] = Oral bioavailability in mouse at 75 mg/kg bid; assay type: ADME, organism-based; details: in vivo
[4] = Half life in mouse at 75 mg/kg, po bid; assay type: ADME, organism-based; set-up: dose 75 mg/kg, route oral; details: in vivo
[5] = Binding affinity to chimpanzee P2Y14 receptor; set-up: species or system Pan troglodytes
Albumin = Albumin (Homo sapiens, UniProt P02768); test: Binding affinity to 4.5 % human serum albumin
[6] = Clearance in mouse at 75 mg/kg, po bid; assay type: ADME, organism-based; set-up: dose 75 mg/kg, route oral; details: in vivo
[7] = Oral bioavailability in mouse at 50 mg/kg; assay type: ADME, organism-based; details: in vivo
How it was run: (§1)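 Mice dosed orally at 50 mg/kg in 0.25% methocel. Plasma levels of the parent zwitterion were measured for both the parent and the ester prodrugs, giving AUC, 24 h concentration and clearance. For prodrugs, bioavailability is expressed as virtual F, based on parent-drug exposure.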

[8] = (§2) AUC in mouse at 50 mg/kg, po after 24 hrs; assay type: ADME, organism-based, Plasma; set-up: time < 24 hr, dose 50 mg/kg, route oral; details: plasma
How it was run: as §1

[9] = Plasma concentration in mouse at 50 mg/kg, po after 24 hrs; assay type: ADME, organism-based; set-up: dose 50 mg/kg, route oral
How it was run: as §1

Mus musculus = test: as §2; assay type: ADME, organism-based, Plasma; set-up: time < 24 hr, dose 50 mg/kg, route oral; details: in vivo, 24 h
How it was run: as §1

Albumin, sequence (P02768 whole entry): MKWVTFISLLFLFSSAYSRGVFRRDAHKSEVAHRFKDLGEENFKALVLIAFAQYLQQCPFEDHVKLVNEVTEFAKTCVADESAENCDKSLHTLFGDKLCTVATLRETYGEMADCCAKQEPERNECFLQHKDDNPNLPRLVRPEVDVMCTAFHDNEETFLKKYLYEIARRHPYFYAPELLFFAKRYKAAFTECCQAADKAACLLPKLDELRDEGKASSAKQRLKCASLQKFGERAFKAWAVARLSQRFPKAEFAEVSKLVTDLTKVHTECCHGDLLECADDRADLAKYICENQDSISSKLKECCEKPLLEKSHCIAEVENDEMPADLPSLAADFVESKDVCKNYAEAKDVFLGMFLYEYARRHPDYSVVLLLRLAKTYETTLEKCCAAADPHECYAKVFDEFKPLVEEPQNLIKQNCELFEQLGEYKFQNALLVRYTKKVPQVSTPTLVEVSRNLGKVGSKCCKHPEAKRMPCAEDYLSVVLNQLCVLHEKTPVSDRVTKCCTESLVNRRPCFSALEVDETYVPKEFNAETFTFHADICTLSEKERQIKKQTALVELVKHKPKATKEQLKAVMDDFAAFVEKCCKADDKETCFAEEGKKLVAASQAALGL

Structure (SMILES): CC(OCC(=O)C(C)C)OC(=O)c1cc(-c2ccc(C3CCNCC3)cc2)c2ccc(-c3ccc(C(F)(F)F)cc3)cc2c1 (stereo not drawn)
- Stability [1]: Unstable

Structure (SMILES): CC(=O)OCOC(=O)c1cc(-c2ccc(C3CCNCC3)cc2)c2ccc(-c3ccc(C(F)(F)F)cc3)cc2c1
- Stability [1]: Unstable

Structure (SMILES): O=C(O)c1cc(-c2ccc([C@@H](O)C(F)F)cc2)c2ccc(-c3ccc(C(F)(F)F)cc3)cc2c1
- Ki [2]: 1290 nM
- bioavailability [3]: 67%
- half-life [4]: 3 h
- Ki [5]: 4 nM
- Activity (Albumin): > 99%
- CL/F [6]: 1.6 mL/min/kg

Structure (SMILES): O=C(O)c1cc(-c2ccc(C3CCNCC3)cc2)c2ccc(-c3ccc(C(F)(F)F)cc3)cc2c1 [PPTN]
- bioavailability [7]: 5%
- Ki [2]: 35 nM
- AUC at 24 h [8]: 23 µM·h
- concentration at 24 h [9]: 680 nM
- Ki [5]: 1.9 nM

Structure (SMILES): CN(C)C(=O)COC(=O)c1cc(-c2ccc(C3CCNCC3)cc2)c2ccc(-c3ccc(C(F)(F)F)cc3)cc2c1
- bioavailability [7]: 67%
- AUC (Mus musculus): 54 µM·h
- concentration at 24 h [9]: 2280 nM
- Stability [1]: Unstable

Structure (SMILES): CN(C)CCOC(=O)c1cc(-c2ccc(C3CCNCC3)cc2)c2ccc(-c3ccc(C(F)(F)F)cc3)cc2c1
- Stability [1]: Unstable
